According to the array DNA melting data of Ke et al. (doi:10.1101/2024.01.08.574731):

How the values were obtained:
[1] = folding enthalpy; higher = less favourable; fluorescence melt of hairpins on a sequencing array, two-state fit; details: sodium 0.088 M
How it was run: (§1)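 Bootstrapped two-state fits yielded melting temperature and folding enthalpy for library hairpins. Cy3 fluorescence, with annealed Cy3 and quencher oligos, was imaged on a sequenced MiSeq flow cell in 50 mM Na-HEPES pH 8.0, 25 mM NaCl in 2.5 °C steps up to 60 °C, and normalised to pre-quench Cy3 and to control constructs. Four replicates were combined by inverse variance, and fitted temperatures were raised by 9.35 °C to match UV melts.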

[2] = melting temperature; fluorescence melt of hairpins on a sequencing array, two-state fit, raised by 9.35 °C to match UV melts; details: sodium 0.088 M
How it was run: as §1

GATCGATGTATCGATC ((((((....))))))
folding enthalpy [1]: -40.9 kcal/mol
Tm [2]: 58.4 °C

GCGAAGCGAAAGCCTCGC ((((.((....)).))))
folding enthalpy [1]: -18.5 kcal/mol
Tm [2]: 57.8 °C

GCCAGGCGAAAGCGGGGC (((..((....))..)))
folding enthalpy [1]: -23.9 kcal/mol
Tm [2]: 63.2 °C

GGGATTGAAAAATCCC ((((((....))))))
folding enthalpy [1]: -43.6 kcal/mol
Tm [2]: 55.8 °C

GTGGTCGAAAGACTGCAC ((((((....)))..)))
folding enthalpy [1]: -14.7 kcal/mol
Tm [2]: 40.8 °C

GATCGAGCCTTCGATC ((((((....))))))
folding enthalpy [1]: -39.5 kcal/mol
Tm [2]: 56.4 °C

GATCAATAAGTTGATC ((((((....))))))
folding enthalpy [1]: -33.7 kcal/mol
Tm [2]: 44.4 °C

GCTTAGCGAAAGCAACGC ((.(.((....)).).))
folding enthalpy [1]: -7.36 kcal/mol
Tm [2]: 30.5 °C

GCACTCGAAAGAGAATGC ((((((....)))..)))
folding enthalpy [1]: -24.6 kcal/mol
Tm [2]: 35.1 °C

GTTTGGGGAAACCCAGAC ((.((((....)))).))
folding enthalpy [1]: -26.4 kcal/mol
Tm [2]: 44.8 °C

GCTGAGCGAAAGCGCGGC ((.(.((....)).).))
folding enthalpy [1]: -26.3 kcal/mol
Tm [2]: 63 °C

GCGTCGTCACGC ((((....))))
folding enthalpy [1]: -22.4 kcal/mol
Tm [2]: 51.8 °C

GGGTGTCGAAAGACCCCC (((.(((....))).)))
folding enthalpy [1]: -24.2 kcal/mol
Tm [2]: 56.4 °C

GCTACGCGAAAGCGCTGC ((..(((....)))..))
folding enthalpy [1]: -15.2 kcal/mol
Tm [2]: 43.5 °C

GCGTAAGGAAACCTACGC (((((.(....).)))))
folding enthalpy [1]: -40 kcal/mol
Tm [2]: 49 °C

GAAGGTGCGAAAGCATTC (((..(((....))))))
folding enthalpy [1]: -6.16 kcal/mol
Tm [2]: 18.4 °C

GATCGGTCGTCCGATC ((((((....))))))
folding enthalpy [1]: -40.9 kcal/mol
Tm [2]: 60.2 °C

GATCTTCTCGAAGATC ((((((....))))))
folding enthalpy [1]: -39 kcal/mol
Tm [2]: 51.8 °C

GTTAACGAAAGTTAAC ((((((....))))))
folding enthalpy [1]: -28.9 kcal/mol
Tm [2]: 56 °C

GTCCTCGAAAGAGTGGAC ((((((....)))..)))
folding enthalpy [1]: -23.6 kcal/mol
Tm [2]: 41.6 °C

GTGCGCGAAAGCGGTCAC ((((((....)))..)))
folding enthalpy [1]: -14.1 kcal/mol
Tm [2]: 43.5 °C

GCGGTGTTCCGC ((((....))))
folding enthalpy [1]: -20 kcal/mol
Tm [2]: 65.7 °C

GAGTATGAAAATACTC ((((((....))))))
folding enthalpy [1]: -36.5 kcal/mol
Tm [2]: 50.3 °C

GTGAACGAAAGTTGCCAC ((((((....)))..)))
folding enthalpy [1]: -9.75 kcal/mol
Tm [2]: 25.9 °C

GATCTTAGACAAGATC ((((((....))))))
folding enthalpy [1]: -30.2 kcal/mol
Tm [2]: 37.3 °C

CGAGCGGAAACGCGATCG ((((((....)))..)))
folding enthalpy [1]: -12.1 kcal/mol
Tm [2]: 47 °C

GCATAAGGAAACTTATGC (((((((....)))))))
folding enthalpy [1]: -39.1 kcal/mol
Tm [2]: 54.7 °C

GAAGTACGAAAGTAGTTC (((.(((....))).)))
folding enthalpy [1]: -34.8 kcal/mol
Tm [2]: 46.8 °C

GTTGCTGGAAACGGTAAC (((.(.(....).).)))
folding enthalpy [1]: -16.4 kcal/mol
Tm [2]: 33.7 °C

GCAGAGCGAAAGCGCGGC ((.(.((....)).).))
folding enthalpy [1]: -20.9 kcal/mol
Tm [2]: 60.1 °C

GACAGGGGAAACCCCATC ((..(((....)))..))
folding enthalpy [1]: -13.2 kcal/mol
Tm [2]: 27.1 °C

TCCAAGAAATTGGA (((((....)))))
folding enthalpy [1]: -10.5 kcal/mol
Tm [2]: 31.2 °C

GACGACGAAAGTCGGGTC ((((((....)))..)))
folding enthalpy [1]: -12.8 kcal/mol
Tm [2]: 64.1 °C

GCGTAGTGACGC ((((....))))
folding enthalpy [1]: -15.4 kcal/mol
Tm [2]: 53.7 °C

GCTGTTCGAAAGAATAGC (((.(((....))).)))
folding enthalpy [1]: -44.9 kcal/mol
Tm [2]: 53.2 °C

GATAAGGGAAACCTTATC (((((((....)))))))
folding enthalpy [1]: -44.2 kcal/mol
Tm [2]: 49.7 °C

GAACCCGGAAACGGGCTC ((.((((....)))).))
folding enthalpy [1]: -15.4 kcal/mol
Tm [2]: 47.3 °C

GTTTCCGAAAGGAGAAC ((((((....))).)))
folding enthalpy [1]: -16.5 kcal/mol
Tm [2]: 34.7 °C
